This is an account of results in ChEMBL document CHEMBL4373697, “Cyclization of RGD Peptides by Suzuki-Miyaura Cross-Coupling” (J Med Chem, 2019).

Data set [1] concerns the target T1, Integrin alpha-V/beta-3 (Homo sapiens, UniProt P05106+P06756). Kind of data set: Inhibition of human vitronectin binding to human integrin alphavbeta3 receptor after 1 hr by ELISA. In kind it is protein-complex assay.
Data set [2] concerns the target T1, Integrin alpha-V/beta-3. Nature of the data set: Binding affinity to integrin alphavbeta3 receptor in human WM115 cells assessed as inhibition of cell adhesion to vitronectin after 0.5 hr by fluorescence assay. In kind it is cell-based.
For another data set, the target named is Integrin alpha-5/beta-1 (Homo sapiens, UniProt P05556+P08648). Nature of the data set: Inhibition of human fibronectin binding to human integrin alpha5beta1 incubated for 1 hr by ELISA. In kind it is protein-complex assay.
Sequence of Integrin alpha-5/beta-1 (P05556 21-798 limits assumed): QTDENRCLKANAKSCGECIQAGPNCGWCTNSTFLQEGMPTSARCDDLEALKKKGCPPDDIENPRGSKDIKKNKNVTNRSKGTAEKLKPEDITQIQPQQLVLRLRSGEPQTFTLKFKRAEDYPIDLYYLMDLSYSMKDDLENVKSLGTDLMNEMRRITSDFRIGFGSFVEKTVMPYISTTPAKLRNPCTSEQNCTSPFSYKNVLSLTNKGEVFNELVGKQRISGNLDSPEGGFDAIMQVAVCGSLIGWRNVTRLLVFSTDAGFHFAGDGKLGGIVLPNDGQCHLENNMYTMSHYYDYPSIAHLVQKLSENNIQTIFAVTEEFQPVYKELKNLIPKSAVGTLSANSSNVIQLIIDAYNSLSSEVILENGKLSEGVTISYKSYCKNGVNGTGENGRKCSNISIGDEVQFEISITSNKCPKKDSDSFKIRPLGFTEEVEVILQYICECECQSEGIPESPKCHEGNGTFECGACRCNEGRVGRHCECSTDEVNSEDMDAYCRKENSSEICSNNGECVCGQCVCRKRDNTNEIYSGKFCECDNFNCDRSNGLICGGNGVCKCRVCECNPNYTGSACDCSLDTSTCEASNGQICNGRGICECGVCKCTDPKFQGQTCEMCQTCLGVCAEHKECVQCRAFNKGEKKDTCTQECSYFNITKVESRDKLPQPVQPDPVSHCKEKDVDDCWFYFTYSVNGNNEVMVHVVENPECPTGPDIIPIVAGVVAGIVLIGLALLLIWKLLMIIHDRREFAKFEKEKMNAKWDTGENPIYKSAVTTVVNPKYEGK
Sequence of Integrin alpha-5/beta-1 (P08648 42-894 limits assumed): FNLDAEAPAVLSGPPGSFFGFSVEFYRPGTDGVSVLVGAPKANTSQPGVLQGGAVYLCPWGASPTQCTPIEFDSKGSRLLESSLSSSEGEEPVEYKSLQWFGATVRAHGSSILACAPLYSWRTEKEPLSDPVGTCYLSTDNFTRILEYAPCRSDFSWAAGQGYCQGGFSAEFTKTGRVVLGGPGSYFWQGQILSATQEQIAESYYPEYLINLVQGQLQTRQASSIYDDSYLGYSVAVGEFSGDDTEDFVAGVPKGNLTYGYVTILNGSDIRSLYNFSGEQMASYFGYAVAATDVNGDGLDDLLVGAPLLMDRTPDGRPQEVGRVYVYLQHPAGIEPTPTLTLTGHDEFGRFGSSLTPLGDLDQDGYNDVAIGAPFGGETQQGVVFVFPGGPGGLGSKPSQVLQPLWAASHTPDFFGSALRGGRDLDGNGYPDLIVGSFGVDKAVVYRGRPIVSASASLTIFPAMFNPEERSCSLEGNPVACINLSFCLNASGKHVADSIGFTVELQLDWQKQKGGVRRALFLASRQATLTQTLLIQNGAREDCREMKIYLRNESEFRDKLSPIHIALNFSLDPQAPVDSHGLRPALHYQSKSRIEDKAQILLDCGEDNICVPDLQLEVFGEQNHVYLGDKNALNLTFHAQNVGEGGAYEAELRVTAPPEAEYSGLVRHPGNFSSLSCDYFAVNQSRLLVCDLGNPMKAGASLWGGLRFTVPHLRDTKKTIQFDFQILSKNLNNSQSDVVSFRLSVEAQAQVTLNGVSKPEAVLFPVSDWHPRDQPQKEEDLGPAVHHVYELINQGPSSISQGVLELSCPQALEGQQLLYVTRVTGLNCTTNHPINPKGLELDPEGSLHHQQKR
Sequence of Integrin alpha-5/beta-1 (P08648 895-1049 limits assumed): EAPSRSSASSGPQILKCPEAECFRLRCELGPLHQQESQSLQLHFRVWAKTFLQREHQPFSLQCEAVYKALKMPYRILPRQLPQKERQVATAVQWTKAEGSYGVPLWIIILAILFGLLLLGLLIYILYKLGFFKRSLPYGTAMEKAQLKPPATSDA
The nature of data set [3]: Half-life in human plasma at 500 uM incubated for 24 hrs and measured up to 24 hrs by LC-MS analysis. It is filed as ADME, cell-free. The method, boiled down: (§1)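 Compound from DMSO stock (final DMSO ≤1%) in human citrate plasma, pH 7.5, incubated at 37 °C, 400 rpm, for 24 h. Aliquots were taken at 0, 1, 3, 6, 8 and 24 h and quenched with cold acetonitrile containing warfarin (50 µM final) as internal standard, then centrifuged. Supernatant was run by LC-MS; UV peak area was compared with the internal standard.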

Data set [4] has as its target Integrin alpha-IIb/beta-3 (Homo sapiens, UniProt P05106+P08514). Kind of data set: Inhibition of human fibronectin binding to human Integrin alpha2b beta3 receptor incubated for 1 hr by ELISA. It is filed as protein-complex assay.
Data set [5] can be described thus: Half-life in human plasma at 250 uM incubated for 24 hrs and measured up to 24 hrs by LC-MS analysis. It is filed as ADME, cell-free. The method, boiled down: as §1

T1 sequence (P05106 27-788 limits assumed): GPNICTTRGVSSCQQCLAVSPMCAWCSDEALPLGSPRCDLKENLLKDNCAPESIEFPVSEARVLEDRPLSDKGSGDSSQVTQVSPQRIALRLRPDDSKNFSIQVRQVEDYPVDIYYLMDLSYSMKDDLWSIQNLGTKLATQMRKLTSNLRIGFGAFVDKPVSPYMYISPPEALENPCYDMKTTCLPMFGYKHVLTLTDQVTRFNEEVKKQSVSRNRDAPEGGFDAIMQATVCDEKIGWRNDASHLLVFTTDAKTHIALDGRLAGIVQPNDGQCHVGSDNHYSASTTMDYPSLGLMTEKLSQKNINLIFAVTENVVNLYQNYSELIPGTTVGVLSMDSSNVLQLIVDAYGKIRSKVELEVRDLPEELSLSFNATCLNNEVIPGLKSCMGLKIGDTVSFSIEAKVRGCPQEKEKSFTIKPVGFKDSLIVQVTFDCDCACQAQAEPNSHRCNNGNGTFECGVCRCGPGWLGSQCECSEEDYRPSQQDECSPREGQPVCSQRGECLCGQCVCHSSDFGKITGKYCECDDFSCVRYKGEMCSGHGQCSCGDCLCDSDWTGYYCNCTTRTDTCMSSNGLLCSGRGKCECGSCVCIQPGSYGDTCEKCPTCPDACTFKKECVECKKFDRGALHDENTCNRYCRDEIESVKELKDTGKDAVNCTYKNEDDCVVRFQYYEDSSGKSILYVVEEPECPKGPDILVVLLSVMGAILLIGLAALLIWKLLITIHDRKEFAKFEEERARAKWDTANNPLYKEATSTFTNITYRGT
T1 sequence (P06756 31-889 limits assumed): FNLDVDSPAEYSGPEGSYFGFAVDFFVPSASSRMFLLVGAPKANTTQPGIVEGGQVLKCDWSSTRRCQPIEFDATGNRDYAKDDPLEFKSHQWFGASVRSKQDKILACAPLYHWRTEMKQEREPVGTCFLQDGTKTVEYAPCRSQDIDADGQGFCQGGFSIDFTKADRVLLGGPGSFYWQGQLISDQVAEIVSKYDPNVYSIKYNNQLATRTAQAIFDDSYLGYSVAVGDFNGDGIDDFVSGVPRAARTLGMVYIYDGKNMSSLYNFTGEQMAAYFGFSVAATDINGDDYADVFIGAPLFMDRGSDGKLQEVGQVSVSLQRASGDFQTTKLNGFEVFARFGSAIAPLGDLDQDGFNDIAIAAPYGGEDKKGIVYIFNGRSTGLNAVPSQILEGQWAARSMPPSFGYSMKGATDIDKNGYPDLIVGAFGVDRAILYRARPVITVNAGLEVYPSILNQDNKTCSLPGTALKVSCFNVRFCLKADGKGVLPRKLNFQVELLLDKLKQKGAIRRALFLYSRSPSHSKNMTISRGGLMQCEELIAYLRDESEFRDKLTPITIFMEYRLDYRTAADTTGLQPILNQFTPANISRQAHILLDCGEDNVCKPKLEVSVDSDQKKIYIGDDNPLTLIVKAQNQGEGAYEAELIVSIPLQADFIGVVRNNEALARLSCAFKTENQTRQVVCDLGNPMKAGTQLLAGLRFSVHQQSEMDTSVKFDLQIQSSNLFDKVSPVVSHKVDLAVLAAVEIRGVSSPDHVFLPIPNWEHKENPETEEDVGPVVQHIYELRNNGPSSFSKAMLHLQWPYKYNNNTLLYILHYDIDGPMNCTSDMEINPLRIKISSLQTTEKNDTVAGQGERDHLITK
T1 sequence (P06756 891-1048 limits assumed): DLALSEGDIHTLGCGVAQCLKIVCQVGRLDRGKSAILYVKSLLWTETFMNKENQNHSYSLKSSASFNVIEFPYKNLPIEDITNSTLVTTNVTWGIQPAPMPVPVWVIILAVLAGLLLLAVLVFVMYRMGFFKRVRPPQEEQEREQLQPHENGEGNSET
Sequence of Integrin alpha-IIb/beta-3 (P05106 27-788 limits assumed): as the sequence (P05106 27-788 limits assumed) above
Sequence of Integrin alpha-IIb/beta-3 (P08514 32-887 limits assumed): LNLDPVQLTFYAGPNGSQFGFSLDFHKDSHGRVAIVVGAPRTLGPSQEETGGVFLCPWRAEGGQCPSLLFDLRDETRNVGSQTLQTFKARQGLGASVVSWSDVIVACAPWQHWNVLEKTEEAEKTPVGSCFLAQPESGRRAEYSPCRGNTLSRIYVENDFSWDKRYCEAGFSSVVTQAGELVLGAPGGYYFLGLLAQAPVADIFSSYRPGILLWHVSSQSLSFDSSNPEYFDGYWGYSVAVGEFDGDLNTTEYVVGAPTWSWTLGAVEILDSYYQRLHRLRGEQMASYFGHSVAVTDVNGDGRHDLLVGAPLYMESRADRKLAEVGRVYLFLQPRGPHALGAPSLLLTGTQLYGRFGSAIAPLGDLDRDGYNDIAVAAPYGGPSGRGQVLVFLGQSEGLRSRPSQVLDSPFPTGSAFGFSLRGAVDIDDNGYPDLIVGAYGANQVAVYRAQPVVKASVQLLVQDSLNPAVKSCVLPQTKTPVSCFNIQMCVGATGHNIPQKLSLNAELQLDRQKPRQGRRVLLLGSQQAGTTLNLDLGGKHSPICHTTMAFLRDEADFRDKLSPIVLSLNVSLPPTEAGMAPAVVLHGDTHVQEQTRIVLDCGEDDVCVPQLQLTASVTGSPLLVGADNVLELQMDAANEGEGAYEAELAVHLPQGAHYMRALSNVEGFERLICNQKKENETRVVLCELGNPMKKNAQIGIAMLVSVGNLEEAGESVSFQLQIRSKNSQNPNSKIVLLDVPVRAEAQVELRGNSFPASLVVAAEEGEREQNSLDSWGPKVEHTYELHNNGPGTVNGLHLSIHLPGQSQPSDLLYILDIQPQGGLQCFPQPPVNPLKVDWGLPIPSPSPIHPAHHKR
Sequence of Integrin alpha-IIb/beta-3 (P08514 891-1039 limits assumed): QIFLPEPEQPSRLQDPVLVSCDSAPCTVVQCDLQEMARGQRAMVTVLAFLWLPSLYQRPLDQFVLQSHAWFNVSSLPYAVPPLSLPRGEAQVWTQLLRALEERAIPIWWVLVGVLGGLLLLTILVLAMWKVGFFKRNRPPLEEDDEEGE

In the case of `CN1C(=O)[C@H](Cc2ccccc2)NC(=O)[C@H](CC(=O)O)NC(=O)CNC(=O)[C@H](CCCNC(=N)N)NC(=O)c2ccccc2-c2cccc3c(c[nH]c23)C[C@@H]1C(N)=O`, the IC50 (in general, the concentration that inhibits the measured activity by half) on Integrin alpha-V/beta-3 [1] was found to be 64.6 nM; at Integrin alpha-V/beta-3 [2], 158000 nM; at Integrin alpha-5/beta-1 it was 1.92 nM.

For the compound `CN1C(=O)[C@H](Cc2ccccc2)NC(=O)[C@H](CC(=O)O)NC(=O)CNC(=O)[C@H](CCCNC(=N)N)NC(=O)c2cccc(c2)-c2cccc3c(c[nH]c23)C[C@@H]1C(N)=O`, the IC50 at Integrin alpha-V/beta-3 [1] is 5.4 to 13.9 nM; on Integrin alpha-V/beta-3 [2], 9400 nM; on Integrin alpha-5/beta-1, 547 nM; in data set [4], 5800 nM. For the same compound, the half-life – broadly, how long it takes for the measured level to halve – at 500 µM in data set [3] was over 1440 min.

As to `CN1C(=O)[C@H](Cc2ccccc2)NC(=O)[C@H](CC(=O)O)NC(=O)CNC(=O)[C@H](CCCNC(=N)N)NC(=O)CCCCc2cccc3c(c[nH]c23)C[C@@H]1C(N)=O`, the results for the IC50 on Integrin alpha-V/beta-3 [1], on Integrin alpha-V/beta-3 [2] and on Integrin alpha-5/beta-1 were 36.2 nM, over 500000 nM and 563 nM, respectively.

With `N=C(N)NCCC[C@@H]1NC(=O)c2ccc(cc2)-c2ccc3c(c[nH]c3c2)C[C@H](C(N)=O)NC(=O)[C@H](Cc2ccccc2)NC(=O)[C@H](CC(=O)O)NC(=O)CNC1=O`, the IC50 was 59.2 nM at Integrin alpha-V/beta-3 [1], 310000 nM on Integrin alpha-V/beta-3 [2] and over 10000 nM at Integrin alpha-5/beta-1.

For the compound `CN1C(=O)[C@H](Cc2ccccc2)NC(=O)[C@H](CC(=O)O)NC(=O)CNC(=O)[C@H](CCCNC(=N)N)NC(=O)CCc2cccc3c(c[nH]c23)C[C@@H]1C(N)=O`, the IC50 on Integrin alpha-V/beta-3 [1] turned out to be 12.8 nM; at Integrin alpha-V/beta-3 [2], 250000 nM; at Integrin alpha-5/beta-1, 325 nM; in data set [4] it was 5030 nM.

On to `CCN(CC)CCOC(=O)c1ccc(N)cc1` [PROCAINE], for which, in data set [5], the half-life at 250 µM was 30 min.

On to `CN1C(=O)[C@H](Cc2ccccc2)NC(=O)[C@H](CC(=O)O)NC(=O)CNC(=O)[C@H](CCCNC(=N)N)NC(=O)CCCc2cccc3c(c[nH]c23)C[C@@H]1C(N)=O`, for which the results for the IC50 on Integrin alpha-V/beta-3 [1], at Integrin alpha-V/beta-3 [2] and on Integrin alpha-5/beta-1 were 34 nM, over 500000 nM and 154 nM, respectively.

With `CN1C(=O)[C@H](Cc2ccccc2)NC(=O)[C@H](CC(=O)O)NC(=O)CNC(=O)[C@H](CCCNC(=N)N)NC(=O)c2ccc(cc2)-c2ccc3c(c[nH]c3c2)C[C@@H]1C(N)=O`, the IC50 is 14.9 nM at Integrin alpha-V/beta-3 [1], 244000 nM on Integrin alpha-V/beta-3 [2], 2720 nM on Integrin alpha-5/beta-1 and over 10000 nM in data set [4].

For `CN1C(=O)[C@H](CC(=O)O)NC(=O)CNC(=O)[C@H](CCCNC(=N)N)NC(=O)c2ccc(cc2)-c2cccc3c(c[nH]c23)C[C@H]1C(N)=O`, the IC50 was 239 nM on Integrin alpha-V/beta-3 [1], over 500000 nM on Integrin alpha-V/beta-3 [2] and over 10000 nM at Integrin alpha-5/beta-1.

In the case of `CN1C(=O)[C@H](CC(=O)O)NC(=O)CNC(=O)[C@H](CCCNC(=N)N)NC(=O)c2ccc(cc2)-c2cccc3c(c[nH]c23)C[C@@H]1C(N)=O`, the values for the IC50 at Integrin alpha-V/beta-3 [1], on Integrin alpha-V/beta-3 [2] and on Integrin alpha-5/beta-1 were 537 nM, over 500000 nM and over 10000 nM, respectively.

Regarding `CN1C(=O)[C@@H](Cc2ccccc2)NC(=O)[C@H](CC(=O)O)NC(=O)CNC(=O)[C@H](CCCNC(=N)N)NC(=O)c2ccc(cc2)-c2cccc3c(c[nH]c23)C[C@H]1C(N)=O`, the half-maximal inhibitory concentration (IC50) at Integrin alpha-V/beta-3 [1] is 95.2 nM; at Integrin alpha-V/beta-3 [2], over 500000 nM; at Integrin alpha-5/beta-1, 2160 nM.

With `N=C(N)NCCC[C@@H]1NC(=O)c2ccc(cc2)-c2cccc3c(c[nH]c23)C[C@@H](C(N)=O)NC(=O)[C@@H](Cc2ccccc2)NC(=O)[C@H](CC(=O)O)NC(=O)CNC1=O`, the IC50 at Integrin alpha-V/beta-3 [1] is 579 nM; at Integrin alpha-V/beta-3 [2] it was over 500000 nM; at Integrin alpha-5/beta-1, 5670 nM.

As for `N=C(N)NCCC[C@@H]1NC(=O)c2cccc(c2)-c2cccc3c(c[nH]c23)C[C@@H](C(N)=O)NC(=O)[C@H](CC(=O)O)NC(=O)CNC1=O`, the IC50 on Integrin alpha-V/beta-3 [1] was 19 nM; at Integrin alpha-V/beta-3 [2], over 500000 nM; at Integrin alpha-5/beta-1 it was 8030 nM.

In the case of `N=C(N)NCCC[C@@H]1NC(=O)c2ccc(cc2)-c2cccc3c(c[nH]c23)C[C@H](C(N)=O)NC(=O)[C@H](CC(=O)O)NC(=O)CNC1=O`, the IC50 is 41.3 nM at Integrin alpha-V/beta-3 [1], over 500000 nM on Integrin alpha-V/beta-3 [2], 5940 nM at Integrin alpha-5/beta-1 and over 10000 nM in data set [4].

For the compound `CN1C(=O)[C@H](Cc2ccccc2)NC(=O)[C@H](CC(=O)O)NC(=O)CNC(=O)[C@H](CCCNC(=N)N)NC(=O)CCCCCc2cccc3c(c[nH]c23)C[C@@H]1C(N)=O`, the IC50 at Integrin alpha-V/beta-3 [1] was 38.9 nM; on Integrin alpha-V/beta-3 [2] it was over 500000 nM; at Integrin alpha-5/beta-1, 419 nM.

Consider `N=C(N)NCCC[C@@H]1NC(=O)c2ccc(cc2)-c2cccc3c(c[nH]c23)C[C@H](C(N)=O)NC(=O)[C@H](Cc2ccccc2)NC(=O)[C@H](CC(=O)O)NC(=O)CNC1=O`, for which the IC50 at Integrin alpha-V/beta-3 [1] is 17.7 nM; at Integrin alpha-V/beta-3 [2], 51000 nM; on Integrin alpha-5/beta-1 it was 9290 nM; in data set [4] it was over 10000 nM.

Consider `N=C(N)NCCC[C@@H]1NC(=O)c2ccc(cc2)-c2cccc3c(c[nH]c23)C[C@@H](C(N)=O)NC(=O)[C@H](CC(=O)O)NC(=O)CNC1=O`, for which the IC50 on Integrin alpha-V/beta-3 [1] was 491 nM; on Integrin alpha-V/beta-3 [2], over 500000 nM; on Integrin alpha-5/beta-1 it was 3660 nM.

As for `CN1C(=O)[C@H](Cc2ccccc2)NC(=O)[C@H](CC(=O)O)NC(=O)CNC(=O)[C@H](CCCNC(=N)N)NC(=O)c2ccc(cc2)-c2cccc3c(c[nH]c23)C[C@@H]1C(N)=O`, the IC50 on Integrin alpha-V/beta-3 [1] was 23 nM; on Integrin alpha-V/beta-3 [2] it was 11100 nM; on Integrin alpha-5/beta-1, 835 nM; in data set [4] it was over 10000 nM.

Regarding `N=C(N)NCCC[C@@H]1NC(=O)c2cccc(c2)-c2cccc3c(c[nH]c23)C[C@@H](C(N)=O)NC(=O)[C@@H](Cc2ccccc2)NC(=O)[C@H](CC(=O)O)NC(=O)CNC1=O`, the IC50 at Integrin alpha-V/beta-3 [1] is 65 nM; at Integrin alpha-V/beta-3 [2], over 500000 nM; at Integrin alpha-5/beta-1, 983 nM.
